# Results pooled from the literature.
# Each line is one published result; the experiments were not run side by side.
# Observed: cell growth or viability
Compound,cell line,test,conditions,measurement,value
O=C(C=Cc1cccc(F)c1)Nc1cc(-c2ccnc(N3CCC(O)CC3)c2)ccn1,A549,MTT,5 µM,inhibition,65%
Cc1nc(NC(=O)N2CCC[C@H]2C(N)=O)sc1-c1ccnc(C(C)(C)C(F)(F)F)c1,A549,MTT,,IC50,11.1 µM
COc1cccc2c1C(=O)c1c(O)c3c(c(O)c1C2=O)C[C@@](O)(C(=O)CO)C[C@@H]3O[C@H]1C[C@H](N)[C@H](O)[C@H](C)O1,A549,MTT,"50 µg/mL, 48 h, serum-free",viability,20.2%
Cc1cccc(/C=C/C(=O)Nc2cccc(-c3ccnc(N4CCOCC4)c3)c2)c1,A549,MTT,5 µM,inhibition,29.4%
Cc1nc(Nc2ccc3c(c2)CC(=O)N3)c2ccccc2n1,A549,MTT,,IC50,28.5 µM
COc1ccc(-c2cc(-c3ccc(Br)cc3)c3c(=O)[nH]c(=O)[nH]c3n2)cc1,PC-3,MTT,48 h,IC50,15.9 µM
O=C(C=Cc1ccccc1)Nc1cc(-c2ccnc(N3CCOCC3)c2)ccn1,A549,MTT,5 µM,inhibition,76.7%
Cc1ccc(-c2cc(-c3ccc(Cl)c(F)c3)c3c(=O)[nH]c(=O)[nH]c3n2)cc1,PC-3,MTT,48 h,IC50,21.2 µM
COc1cc2ncnc(Nc3ccc4c(c3)/C(=C/c3ccccc3)C(=O)N4)c2cc1OC,A549,MTT,,IC50,17.1 µM
Cc1cc(NC(=O)C=Cc2ccccc2)cc(-c2ccnc(N3CCOCC3)c2)c1,A549,MTT,5 µM,inhibition,17.7%
Cc1c(Cc2ccccc2)c(=O)oc2c(C)c(OCC(=O)NN=Cc3ccco3)ccc12,PC-3,MTT,500 µg/mL,viability,8.21%
C=CC(=O)NC1CCN(c2ncc3ncnc(Nc4ccc(Oc5ccc6c(c5)ncn6C)c(C)c4)c3n2)CC1,NCI-H2170,,,IC50,0.0581 µM
O=C(O)c1ccc2c(c1)nc(Nc1cccc(Cl)c1)c1ccncc12,NCI-H522,resazurin,48 h,IC50,9.3 µM
CCc1c(C)c2ccc(OCc3nnc(S)n3N)c(C)c2oc1=O,PC-3,MTT,125 µg/mL,viability,11.3%
COc1ccc(-c2cc(-c3ccc(OC)cc3)c3c(=O)[nH]c(=O)[nH]c3n2)cc1,PC-3,MTT,48 h,IC50,12.3 µM
CC(=NNC(=O)COc1ccc2c(C)c(Cc3ccccc3)c(=O)oc2c1C)c1ccc(Br)cc1,PC-3,MTT,31.25 µg/mL,viability,14%
Cc1cc(NC(=O)C=Cc2ccccc2)cc(-c2ccnc(N3CCC(CO)CC3)c2)c1,A549,MTT,5 µM,inhibition,54.3%
C=CCOc1ccc2c(C)c(CC)c(=O)oc2c1C,PC-3,MTT,500 µg/mL,viability,7.08%
Cc1nc(Nc2ccc3c(c2)/C(=C/c2ccccc2C)C(=O)N3C)c2ccccc2n1,A549,MTT,,IC50,21.6 µM
Cc1c(Cc2ccccc2)c(=O)oc2c(C)c(OCC(=O)NN=Cc3ccccc3)ccc12,PC-3,MTT,125 µg/mL,viability,21.2%
Cc1cccc(/C=C/C(=O)Nc2cccc(-c3ccnc(N4CCC(O)CC4)c3)c2)c1,A549,MTT,5 µM,inhibition,54.8%
CCc1c(C)c2ccc(OCC(=O)NN=Cc3ccc([N+](=O)[O-])cc3)cc2oc1=O,PC-3,MTT,500 µg/mL,viability,5.32%
CC(C)C[C@@H]1NC(=O)[C@@H](N(C)C(=O)[C@H](CC2CCC2)NC(=O)[C@@H]2C[C@@H](F)CN2C(=O)C2(C(F)(F)F)CC(F)(F)C2)CCCCNC(=O)C2(CC2)NC(=O)[C@H](Cc2cc(Cl)ccc2Cl)N(C)C1=O,NCI-H1048,MTT,5 days,GI50,0.032 µM
O=C(CCc1ccccc1)Nc1cc(-c2ccnc(N3CCC(O)CC3)c2)ccn1,A549,MTT,5 µM,inhibition,65.7%
CCc1c(C)c2ccc(OCC(=O)NNC(=S)Nc3ccccc3)c(C)c2oc1=O,PC-3,MTT,125 µg/mL,viability,4.76%
O=C(C=Cc1ccc(F)cc1)Nc1cc(-c2ccnc(N3CCC(O)CC3)c2)ccn1,A549,MTT,5 µM,inhibition,65.9%
Cc1c(Cc2ccccc2)c(=O)oc2c(C)c(OCC(=O)NN=Cc3ccc(Cl)cc3)ccc12,PC-3,MTT,31.25 µg/mL,viability,61.2%
